Experimental data from ChEMBL document CHEMBL1134460, “Terminally alkylated polyamine analogues as chemotherapeutic agents” (J Med Chem, 2001).

How the values were obtained:
[1] = target: S-adenosylmethionine decarboxylase (Homo sapiens) (UniProt P17707); assay: Inhibition of Inhibition of human form of S-adenosyl-methionine decarboxylase enzyme (AdoMet-DC); parameters: concentration or dose not given beside the values; conditions: concentration not given here
[2] = target: T1, Ornithine decarboxylase (Homo sapiens) (UniProt P11926); assay: Inhibition of ornithine decarboxylase (ODC); parameters: concentration or dose not given beside the values; conditions: concentration not given here
T1 sequence (whole entry): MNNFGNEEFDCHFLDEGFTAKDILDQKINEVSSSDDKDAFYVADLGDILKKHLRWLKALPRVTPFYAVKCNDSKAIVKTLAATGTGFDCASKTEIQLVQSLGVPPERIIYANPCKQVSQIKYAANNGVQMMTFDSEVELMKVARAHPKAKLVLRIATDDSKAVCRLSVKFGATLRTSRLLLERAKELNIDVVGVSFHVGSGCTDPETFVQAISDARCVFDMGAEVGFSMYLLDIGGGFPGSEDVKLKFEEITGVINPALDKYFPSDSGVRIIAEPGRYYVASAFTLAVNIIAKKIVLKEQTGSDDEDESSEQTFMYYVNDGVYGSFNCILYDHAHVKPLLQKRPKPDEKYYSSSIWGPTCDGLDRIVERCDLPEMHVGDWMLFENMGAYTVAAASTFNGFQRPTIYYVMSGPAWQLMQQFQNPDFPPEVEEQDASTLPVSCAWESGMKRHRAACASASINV

[3] = target: Diamine acetyltransferase 1 (Homo sapiens, UniProt P21673); assay: Effect of 10 uM on spermine/spermidine-N-acetyltransferase (SSAT) induction in non-SCLC cells; type: cell-based
Diamine acetyltransferase 1, sequence (P21673 whole entry): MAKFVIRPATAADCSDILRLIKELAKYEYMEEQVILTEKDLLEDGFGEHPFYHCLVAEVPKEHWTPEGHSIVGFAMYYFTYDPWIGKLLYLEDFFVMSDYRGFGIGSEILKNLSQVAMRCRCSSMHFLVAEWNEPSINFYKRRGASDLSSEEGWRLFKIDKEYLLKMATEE
Procedure, shortened: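 NCI H157 non-small-cell lung tumor cells were exposed to 10 μM analogue. SSAT activity was assayed and expressed as pmol product/mg protein/min, then as fold increase over untreated control cells.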

NCI-H157 [4] = assay: Effect of exposure of H157 non-SCLC (<10 uM) for 96-h, and accumulation of compound was determined; type: functional, Homo sapiens
NCI-H157 [5] = assay: Effect of exposure of H157 non-SCLC to compound (<10 uM) for 96-h, on natural polyamines and accumulation of the compound; Decrease; type: functional, cell-based; conditions: Homo sapiens
Procedure, shortened: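 H157 non-SCLC cells were treated with 10 μM analogue. Cellular putrescine, spermidine and spermine, plus the intracellular analogue, were quantified and compared with untreated control cells.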

Trypanosoma brucei [6] = assay: In vitro growth Inhibitory activity against LAB 110 Strain of Trypanosoma brucei; type: functional, organism-based
Procedure, shortened: (§1)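 In vitro growth inhibition was run against T. b. brucei LAB EATRO 110 and T. b. rhodesiense KETRI 243, KETRI 243 As-10-3 and KETRI 269. […] ">100" means no appreciable inhibition up to the highest concentration tested.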

Trypanosoma brucei [7] = assay: In vitro growth Inhibitory activity against K243 Strain of Trypanosoma brucei.; type: functional, organism-based
Procedure, shortened: as §1

NCI-H157 [8] = assay: In vitro activity against H157 non-small-cell lung tumor line (non-SCLC) cultures.; type: functional, cell-based; conditions: Homo sapiens
Cricetinae gen. sp. = assay: […] activity was determined against Leishmania donovani in hamsters; type: functional, Cricetulus griseus
NCI-H157 [9] = assay: Antitumor activity was determined against H157 cell line; type: functional, cell-based; conditions: Homo sapiens
NCH82 [10] = assay: In vitro activity against H82 small-cell lung tumor line (SCLC) cultures.; type: functional, cell-based; conditions: Homo sapiens
Mus musculus = species on record: Mus musculus; assay: […] activity was determined against Leishmania donovani in mice (Mus musculus); type: functional
[11] = target: T2, S-adenosylmethionine decarboxylase proenzyme (Rattus norvegicus, UniProt P17708); assay: Inhibition of rat liver form of S-adenosyl-methionine decarboxylase enzyme
T2 sequence (P17708 whole entry): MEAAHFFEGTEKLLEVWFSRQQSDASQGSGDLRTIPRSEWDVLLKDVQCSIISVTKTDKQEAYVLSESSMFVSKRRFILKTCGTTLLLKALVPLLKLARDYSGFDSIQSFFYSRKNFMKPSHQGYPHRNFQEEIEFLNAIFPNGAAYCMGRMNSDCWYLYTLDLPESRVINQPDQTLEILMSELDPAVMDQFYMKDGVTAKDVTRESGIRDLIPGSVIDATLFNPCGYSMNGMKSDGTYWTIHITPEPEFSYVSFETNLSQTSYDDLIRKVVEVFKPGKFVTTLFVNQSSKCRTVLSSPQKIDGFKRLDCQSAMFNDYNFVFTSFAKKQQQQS

NCH82 [12] = assay: Cytokinetic effects on H82 small-cell lung tumor line (SCLC) after 96-h treatment; type: functional, Homo sapiens
[13] = Half-life period in liver tissues; type: ADME, tissue-based
Trypanosoma brucei [14] = assay: in vivo inhibition of trypanosomal brucei growth was determined; type: functional, organism-based
[15] = Compound was evaluated for cytotoxic activity against PC-3, DU145 and LNCaP cell lines; type: functional, Homo sapiens
Procedure, shortened: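 PC-3, DU145 and LNCaP prostate cancer cells were exposed to analogues over 0.1–30 μM for 120 h. Dose–response curves of growth were recorded.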

NCI-H157 [16] = assay: Spermine/Spermidine-N1-acetyltransferase activity in NCI H157 non-SCLC tumor cells following 24-h treatment with 10 uM of compound; type: functional, Homo sapiens
Procedure, shortened: (§2)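 NCI H157 non-SCLC cells were exposed to 10 μM analogue alongside untreated controls. Cellular polyamines and analogue were quantified. SSAT activity was assayed in the cells and reported as pmol product/mg protein/min.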

NCI-H157 [17] = assay: Spermidine level in NCI H157 non-SCLC tumor cells following 24-h treatment with 10 uM of compound; type: functional, Homo sapiens
Procedure, shortened: as §2

NCI-H157 [18] = assay: Putrescine level in NCI H157 non-SCLC tumor cells following 24-h treatment with 10 uM of compound; type: functional, Homo sapiens
Procedure, shortened: as §2

NCI-H157 [19] = assay: CHENSpm level in NCI H157 non-SCLC tumor cells following 24-h treatment with 10 uM of compound; type: functional, Homo sapiens
Procedure, shortened: as §2

NCI-H157 [20] = assay: Spermine level in NCI H157 non-SCLC tumor cells following 24-h treatment with 10 uM of compound; type: functional, Homo sapiens
Procedure, shortened: as §2

NCI-H157 [21] = assay: BENSpm level in NCI H157 non-SCLC tumor cells following 24-h treatment with 10 uM of compound; type: functional, Homo sapiens
Procedure, shortened: as §2

Spermine synthase = target: T3, Spermine synthase (Homo sapiens, UniProt P52788); assay: Inhibitory activity against spermine synthase
T3 sequence (P52788 whole entry): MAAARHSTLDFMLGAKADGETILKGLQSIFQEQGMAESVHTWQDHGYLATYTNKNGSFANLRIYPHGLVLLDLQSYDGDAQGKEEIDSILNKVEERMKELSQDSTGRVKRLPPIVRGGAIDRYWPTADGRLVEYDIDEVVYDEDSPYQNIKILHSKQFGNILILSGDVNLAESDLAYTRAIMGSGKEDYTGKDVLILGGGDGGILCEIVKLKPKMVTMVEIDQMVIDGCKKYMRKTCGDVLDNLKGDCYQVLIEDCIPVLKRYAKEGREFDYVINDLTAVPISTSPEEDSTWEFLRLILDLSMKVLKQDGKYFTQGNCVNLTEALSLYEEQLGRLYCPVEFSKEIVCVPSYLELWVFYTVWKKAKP

Trypanosoma brucei [22] = assay: In vitro growth Inhibitory activity against K243 As-10-3 Strain of Trypanosoma brucei; type: functional, organism-based
Procedure, shortened: as §1

Trypanosoma brucei [23] = assay: In vitro growth Inhibitory activity against K269 Strain of Trypanosoma brucei.; type: functional, organism-based
Procedure, shortened: as §1

**Q.** With CCNCCCNCCCNCCCNCC1CCCCC1 as the compound, how does the inhibition [1] read?
**A.** < 50%

**Q.** What about the inhibition [2] of the same compound?
**A.** < 50%

**Q.** And the Induction [3]?
**A.** < 50

**Q.** What about the Amount (NCI-H157 [4]) of the same compound?
**A.** >20 nM (mg of protein)-1

**Q.** What about the “Effect on polyamine pools” value (NCI-H157 [5]) of the same compound?
**A.** Decrease

**Q.** For CCNCCCN[C@H]1C=C[C@@H](N)CCC1, which IC50 (Trypanosoma brucei [6]) is on record?
**A.** > 100000 nM

**Q.** What about the IC50 (Trypanosoma brucei [7]) of the same compound?
**A.** > 100000 nM

**Q.** What does the source list for c1ccc(CNCCCNCCCCCCCNCCCNCc2ccccc2)cc1?
**A.** IC50 (NCI-H157 [8]): 500 nM; ED50 (Cricetinae gen. sp.): 1 mg/kg; IC50 (NCI-H157 [9]): 500 nM; IC50 (NCH82 [10]): 1700 nM; ED50 (Mus musculus): 2.5 mg/kg

**Q.** Which Ki [11] does the source give for NC/C=C\NC[C@@H]1O[C@H](n2cnc3c(N)ncnc32)[C@@H](O)[C@H]1O here?
**A.** 560 nM

**Q.** What does the source list for CCNCCCNCCCNCCCO?
**A.** inhibition [1]: < 50%; Effect (NCH82 [12]): 0; inhibition [2]: < 50%; Induction [3]: > 500; Amount (NCI-H157 [4]): >20 nM (mg of protein)-1; Effect on polyamine pools (NCI-H157 [5]): Decrease

**Q.** Which Induction [3] does the source give for CCNCCCNCCCNCC1CCCCCC1 here?
**A.** > 500

**Q.** What about the Amount (NCI-H157 [4]) of the same compound?
**A.** >20 nM (mg of protein)-1

**Q.** What about the “Effect on polyamine pools” value (NCI-H157 [5]) of the same compound?
**A.** Decrease

**Q.** With CCNCCCCNCCCCNCCCCNCC [DIETHYLHOMOSPERMINE] as the compound, how does the half-life [13] read?
**A.** 15.4 days

**Q.** For CCNCCCNCCCNCCCNC1CCCCCC1, which Induction [3] is on record?
**A.** > 500

**Q.** And the Amount (NCI-H157 [4])?
**A.** >20 nM (mg of protein)-1

**Q.** What about the “Effect on polyamine pools” value (NCI-H157 [5]) of the same compound?
**A.** Decrease

**Q.** For C[S+](C[C@@H]1O[C@H](n2cnc3c(N)ncnc32)[C@@H](O)[C@H]1O)C1C=CC(N)C1 (stereo partly drawn), which IC50 (Trypanosoma brucei [14]) is on record?
**A.** 5200 nM

**Q.** With CCNCCCNCCCNCCCNCC1CCCCCC1 as the compound, how does the IC50 (NCI-H157 [8]) read?
**A.** 400 nM

**Q.** And the CC [15]?
**A.** 30 µM

**Q.** What about the Activity (NCI-H157 [16]) of the same compound?
**A.** 781 (pM of product) min-1 (mg of protein)-1

**Q.** And the Polyamine level (NCI-H157 [17])?
**A.** 6.44

**Q.** What about the Polyamine level (NCI-H157 [18]) of the same compound?
**A.** 4.28

**Q.** And the inhibition [1]?
**A.** < 50%

**Q.** What about the Polyamine level (NCI-H157 [19]) of the same compound?
**A.** 14.66

**Q.** And the inhibition [2]?
**A.** < 50%

**Q.** And the Induction [3]?
**A.** 0

**Q.** What about the Amount (NCI-H157 [4]) of the same compound?
**A.** >20 nM (mg of protein)-1

**Q.** What about the IC50 (NCH82 [10]) of the same compound?
**A.** 700 nM

**Q.** And the Polyamine level (NCI-H157 [20])?
**A.** 15.97

**Q.** And the “Effect on polyamine pools” value (NCI-H157 [5])?
**A.** Decrease

**Q.** What about the Polyamine level (NCI-H157 [21]) of the same compound?
**A.** 0

**Q.** With CCNCCCNCCCNCCCN1CCCCCC1 as the compound, how does the Induction [3] read?
**A.** > 500

**Q.** What about the “Effect on polyamine pools” value (NCI-H157 [5]) of the same compound?
**A.** Decrease

**Q.** For NCCCNCCCCCC(CCN)SC[C@H]1O[C@@H](n2cnc3c(N)ncnc32)[C@H](O)[C@@H]1O (stereo partly drawn), which IC50 (Spermine synthase) is on record?
**A.** 20 nM

**Q.** What does the source list for COc1cccc(CNCCCNCCCCCCCNCCCNCc2cccc(OC)c2)c1?
**A.** IC50 (Trypanosoma brucei [22]): 5500 nM; IC50 (Trypanosoma brucei [6]): 22000 nM; IC50 (Trypanosoma brucei [23]): 16500 nM; IC50 (Trypanosoma brucei [7]): 18500 nM
